Rows were chosen to be rich in hits. Some 2.1% of all compounds tested hit in one or more screens of this group.
CCR6 antag: CCR6 receptor antagonists, primary screen, cell-based, CHO-K1, luminescence, beta-arrestin, uHTS; C-C chemokine receptor type 6 (Homo sapiens), P51684; CHO-K1 CCR6 PathHunter beta-arrestin, CCL20-stimulated; inhibition, % at 20 µM; 340,000 tested, 0.49% active;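 active = compounds whose inhibition of the agonist-driven luminescence signal at 20 µM reaches about 50%, limit read from the data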;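 also: cells stimulated with CCL20 at 14 nM final; plate controls were DMSO with CCL20 for no effect and DMSO without agonist for full effect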
Target sequence (P51684 whole entry, looked up): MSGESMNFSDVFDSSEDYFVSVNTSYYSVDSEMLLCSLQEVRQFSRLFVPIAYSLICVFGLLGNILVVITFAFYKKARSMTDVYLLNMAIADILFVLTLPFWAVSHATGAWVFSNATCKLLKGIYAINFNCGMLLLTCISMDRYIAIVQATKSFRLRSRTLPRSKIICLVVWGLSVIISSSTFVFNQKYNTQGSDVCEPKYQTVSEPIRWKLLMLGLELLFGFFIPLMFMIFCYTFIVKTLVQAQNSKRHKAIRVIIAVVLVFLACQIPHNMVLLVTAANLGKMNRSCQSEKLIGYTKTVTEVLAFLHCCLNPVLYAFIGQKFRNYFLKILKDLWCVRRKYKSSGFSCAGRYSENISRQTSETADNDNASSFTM
APJ agonist: agonists of human apelin receptor APJ, primary screen, CHO-K1 cells, PathHunter beta-arrestin, luminescence; activation, % at 20 µM; 330,000 tested, 0.11% active; 0% DMSO wells, 100% apelin;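 active = activation more than six SD over the plate average, tested at 20 µM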;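 also: 0% = DMSO alone and 100% = apelin-13 at 10 nM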
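Test system – PathHunter CHO-K1 APJ (AGTRL-1) beta-arrestin reporter cells · Input – 1000 cells/well · Compound – single test compound dose, 20 µM final, 1% DMSO · Times – compound stimulation 90 min at 25 °C, detection 60 min · Technique – beta-gal luminescence · Read-out basis – APJ–arrestin association signal · Control set – negative DMSO alone, positive Apelin-13 at 10 nM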
CXCR6 inh: CXCR6 receptor inhibitors, primary screen, cell-based, beta-arrestin, luminescence, CHO-K1 PathHunter, 1536-well | inhibition, % at 20 µM | 360,000 tested, 0.36% active; in the data active = inhibition above about 34%, passing the limit was not always enough;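 also: antagonist mode with CXCL16 agonist at 10 nM final; 0% = 10 nM CXCL16 with DMSO and 100% = unstimulated wells without agonist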
APJ antag: antagonists of human apelin receptor APJ, primary screen, CHO-K1 cells, beta-arrestin complementation, luminescence. AID 2521, 2010. P35414. 330,000 tested, 0.32% active. inhibition, % at 20 µM;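 active = inhibition above about 40% at 20 µM, limit read from the data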;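 also: cells challenged with 10 nM apelin-13 agonist together with compound; plate controls were apelin-13 plus DMSO wells for no effect and DMSO wells lacking apelin-13 for full effect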
EBI2 block: EBI2 receptor antagonists, beta-arrestin recruitment, primary screen, cell-based, luminescence, 7a,25-OHC stimulation, uHTS; G-protein coupled receptor 183 (Homo sapiens), P32249; 7a,25-OHC stimulated; inhibition, % at 5 µM; 360,000 tested, 0.81% active; AID 651636, 2012; in the data active = inhibition above about 38%;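 also: enzyme fragment complementation signal reports receptor beta-arrestin coupling in cells; 0% = agonist plus DMSO wells and 100% = wells without agonist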
Target sequence (P32249 whole entry, looked up, the tested form may be a part): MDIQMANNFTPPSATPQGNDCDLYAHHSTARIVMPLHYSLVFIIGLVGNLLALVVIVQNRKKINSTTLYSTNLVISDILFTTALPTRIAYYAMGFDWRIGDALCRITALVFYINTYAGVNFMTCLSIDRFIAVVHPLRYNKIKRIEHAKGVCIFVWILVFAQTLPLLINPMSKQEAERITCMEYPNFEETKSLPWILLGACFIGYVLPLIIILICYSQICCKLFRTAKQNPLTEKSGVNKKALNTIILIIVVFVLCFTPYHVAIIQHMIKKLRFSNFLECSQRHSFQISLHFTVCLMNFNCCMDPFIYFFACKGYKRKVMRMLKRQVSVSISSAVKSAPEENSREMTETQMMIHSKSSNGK
HTR2A ag: mouse Htr2a agonists via beta-arrestin recruitment, primary screen, cell-based, luminescence; CHO-K1 mHTR2A beta-arrestin complementation; percent of 30 µM serotonin response; 360,000 tested, 0.66% active; 5-hydroxytryptamine receptor 2A (Mus musculus), P35363; activation, % at 7.6 µM;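 active = activation above a run cutoff, the mean activation of all tested compounds plus 3 SD, cut at about 14% in these data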;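 also: 0% = plate median of compound wells and 100% = 30 µM serotonin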
EBI2 antag conf: EBI2 antagonist hit retest, beta-arrestin, confirmation, cell-based, single concentration, luminescence, 7a,25-OHC stimulation; shares compounds with EBI2 block; 7a,25-OHC antagonism; inhibition, % at 5 µM; 2,400 tested, 29% active; AID 651997, 2013;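 active = inhibition of at least 50%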
EBI2 agonist: EBI2 agonist activity of antagonist hits, confirmation, counter-screen for EBI2 antagonist project, cell-based, single concentration, agonist mode, luminescence; AID 652000, 2013; activation, % at 5 µM; EBI2-expressing cells, 60 min; 0% vehicle, 100% 7α,25-dihydroxycholesterol control; shares compounds with EBI2 block; 2,400 tested, under 10 active;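 active = activation of at least 50%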
bGal counter: E. coli beta-galactosidase enzyme inhibition, confirmation, counter-screen for EBI2 antagonist project, biochemical, luminescence, single concentration. shares compounds with EBI2 block. purified beta-galactosidase, luminescent Galacton Star, 15 min. inhibition, % at 5 µM. 2,400 tested, 1% active;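 active = replicate-average signal at least 3 plate SD below neutral wells, shown as high inhibition, flagging enzyme-inhibiting false positives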;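 also: 0% = DMSO wells with enzyme and 100% = wells lacking enzyme; higher means stronger loss of beta-gal luminescence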
* hit, by the source's call; / = not tested or not shown.

SMILES | CCR6 antag | APJ agonist | CXCR6 inh | APJ antag | EBI2 block | HTR2A ag | EBI2 antag conf | EBI2 agonist | bGal counter
O=c1oc2c(CN3CCOCC3)c(O)c(Cl)cc2c2c1CCC2 | / | / | -3 | / | -7 | 0 | / | / | /
Cc1occc1-c1nnc(SCC(=O)NCCc2ccccc2)n1Cc1ccccc1 | 7 | -2 | 7 | -3 | 90* | -6 | 78* | 1 | 6
Cc1ccc(C)c(S(=O)(=O)N2CCN(C(=O)c3ccc4ccccc4n3)CC2)c1 | 11 | -4 | 2 | -9 | 50* | -1 | 41 | 1 | 4
Cc1cccc(OCC(=O)N2CCN(c3nnc(-c4ccccc4)c4ccccc34)CC2)c1 | 10 | -2 | 14 | 4 | 55* | 2 | 29 | 3 | 3
Cc1c(COc2ccc3ccccc3c2)nnn1CC(=O)NS(=O)(=O)c1ccccc1C(F)(F)F | / | / | -6 | / | 2 | -2 | / | / | /
CC(=O)c1c(C)nc(-c2cccc([N+](=O)[O-])c2)n1O | 9 | -1 | -3 | -30 | -7 | -5 | / | / | /
OCCCNc1cc(-c2ccccc2)nc2cc(-c3ccc(F)cc3)nn12 | -14 | 3 | -4 | -10 | 55* | 1 | 49 | -1 | -6
Cc1ccc(SCC(=O)N2CCN(c3ccccn3)CC2)cc1 | 0 | -2 | 1 | -10 | 73* | 2 | 50* | 3 | 4
O=S(=O)(Nc1ccccc1-c1ccccc1)c1ccccc1 | 27 | / | 6 | / | 9 | -5 | / | / | /
COc1ccc(/C=C/C(=O)NC(=S)N2CCN(C)CC2)cc1 | 6 | -3 | -8 | -9 | 4 | -4 | / | / | /
O=[N+]([O-])c1ccc(Oc2cccc(Br)c2)c2ccncc12 | 11 | 7 | 3 | -51 | -27 | -5 | / | / | /
Cc1nc2scc(-c3ccccc3)c2c(=O)n1N | 7 | -1 | 4 | -4 | -1 | 1 | / | / | /
Cc1ccc2cccc(OCC(=O)NCCC3=CCCCC3)c2n1 | 19 | 0 | -8 | 9 | 48* | 2 | 24 | 1 | 2
O=C(CCC(=O)Nc1cccc(Cl)c1)N/N=C/c1cc([N+](=O)[O-])ccc1O | 38 | -7 | 16 | 27 | -6 | -2 | / | / | /
COc1ccccc1N1CCN(C(=O)/C=C/c2ccc(C)cc2)CC1 | 19 | 1 | -6 | -3 | 93* | -4 | 85* | 2 | 2
Cc1nc(CS(=O)(=O)c2ccccc2)cc(Sc2ccccc2Cl)n1 | -8 | -3 | -3 | 22 | 43 | 1 | / | / | /
Cc1cc(C)c(S(=O)(=O)N2CCN(C(=O)c3ccc(-n4nc(C)c(Cl)c4C)cc3)CC2)c(C)c1 | 4 | / | 3 | / | 94* | 4 | 68* | 0 | -11
O=C(c1cc(-c2ccccc2)n[nH]1)N1CCN(S(=O)(=O)c2ccccc2)CC1 | -17 | -2 | 8 | 13 | 59* | -4 | 23 | 0 | -15
CC(C)Nc1ncnc2c1ncn2[C@H]1CN(Cc2ccc(Cl)cc2)C[C@@H](CO)O1 | / | / | 0 | / | 74* | 0 | 88* | -2 | -20
CC(C)(C)C1CCc2onc(C(=O)Nc3cnn(Cc4ccc(F)cc4)c3)c2C1 (centres undefined) | -7 | -5 | -4 | -18 | 44* | 3 | 8 | -2 | -7
COc1ccc(CNc2oc(COc3ccc(Cl)cc3)nc2C#N)cc1 | 22 | 1 | -3 | -13 | 42* | -10 | 29 | 0 | 1
Cc1[nH]c2ccccc2c1CCNC(=O)c1ccc2nccnc2c1 | 4 | 1 | 2 | -7 | 10 | -2 | / | / | /
COc1ccc(NC(=O)c2c(C)noc2-c2snnc2C)cc1 | 27 | -1 | 3 | 3 | -7 | 4 | / | / | /
O=C(COc1ccc(F)cc1)N1CCC(c2ccccc2)C1 (centres undefined) | -14 | -5 | 2 | 7 | 57* | -1 | 27 | 0 | 3
Cc1cc(-c2ccc(S(=O)(=O)N3CCN(C)CC3)s2)on1 | 11 | -1 | 4 | -15 | 0 | 2 | / | / | /
SMILES | CCR6 antag | APJ agonist | CXCR6 inh | APJ antag | EBI2 block | HTR2A ag | EBI2 antag conf | EBI2 agonist | bGal counter
O=C(CSc1nc2ccccc2c(=O)[nH]1)NCc1ccc(Cl)cc1 | -2 | 0 | -3 | 8 | -2 | -3 | / | / | /
O=C(O)C1CC=CCC1C(=O)NC12CC3CC(CC(C3)C1)C2 (centres undefined) | -2 | -1 | 2 | -11 | -10 | 3 | / | / | /
C/C=C\C=C\C(=O)N1CC2(CC(c3cccc(NC(=O)COc4ccc(Cl)cc4)c3)=NO2)C[C@H]1C(N)=O (some centres undefined) | -4 | 9 | -8 | -38 | 48* | -4 | 47 | 1 | 5
C/C(=N\Nc1ncnc2sc(C)c(C)c12)c1ccccn1 | -27 | 1 | -23 | 47* | 55* | -1 | 53* | -2 | -5
CCCCNC(=O)NNC(=O)c1ccc(F)cc1 | 6 | -1 | 5 | 9 | -29 | 1 | / | / | /
CCc1nnc(NS(=O)(=O)c2ccc(NC(=S)NC(=O)c3ccc(F)cc3)cc2)s1 | 40 | -2 | 16 | -14 | -2 | 0 | / | / | /
C=CCC1(CC=C)CCCN1C(=O)C1CCC(=O)N(Cc2ccc(Cl)cc2)C1 (centres undefined) | / | / | 5 | / | 28 | -5 | / | / | /
O=C(Nc1ccnc(-c2cccnc2)n1)c1ccc(Cl)c(Cl)c1 | 5 | -3 | 3 | 18 | 46* | -3 | 7 | 1 | 3
Cc1cccc(S(=O)(=O)c2c(N)n(/N=C/c3ccco3)c3nc4ccccc4nc23)c1 | 7 | 1 | 5 | -33 | 59* | 2 | 68* | 0 | 4
Cc1cccc(C)c1NCc1nnc(SCC(=O)Nc2nc(-c3ccccc3)cs2)n1-c1ccccc1 | 10 | -2 | -2 | -5 | 4 | -7 | / | / | /
CCNC(=O)CSc1nc(-c2ccc(F)cc2)cs1 | 15 | -3 | -14 | -11 | 9 | 2 | / | / | /
